In the library only some 1.4% were active in any assay of this set; here they are far more common.
PKA-R2B act: activators of human PKA-R2B complex | P22694+P31323 | PKA-R2B holoenzyme dissociation, Cy5-IP20 fluorescence polarization; R2B truncated from residue 108, S112A mutant; 0% DMSO only, 100% 113 µM cGMP | activation, % at 11.4 µM | hit rate 0.079% among 340,000 | AID 504700;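 active means activation above a cutoff set at the mean over all compounds plus 3 SD, cut at about 18% in these data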;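 further: higher means more holoenzyme dissociation and a rise in polarization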
Target sequence (P31323 whole entry, looked up, other chains not shown, the tested form may be a part): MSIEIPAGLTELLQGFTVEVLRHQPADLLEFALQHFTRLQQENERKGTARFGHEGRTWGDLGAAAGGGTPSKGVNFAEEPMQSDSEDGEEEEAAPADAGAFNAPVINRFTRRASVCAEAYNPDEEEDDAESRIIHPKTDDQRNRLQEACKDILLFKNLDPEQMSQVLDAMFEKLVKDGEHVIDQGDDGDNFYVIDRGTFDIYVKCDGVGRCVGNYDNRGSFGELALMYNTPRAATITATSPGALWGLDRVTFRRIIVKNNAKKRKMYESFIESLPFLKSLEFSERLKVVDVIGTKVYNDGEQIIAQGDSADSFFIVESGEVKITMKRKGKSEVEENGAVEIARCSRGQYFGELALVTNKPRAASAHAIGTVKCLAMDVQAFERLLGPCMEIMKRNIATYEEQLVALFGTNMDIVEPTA
SR-BI uptake up: enhances SR-BI lipid uptake from DiI-HDL | CHO ldlA[mSR-BI] cells, DiI-HDL uptake fluorescence, 3 h; 100 = double the neutral-control signal | activation, % at 12.5 µM | hit rate 0.096% among 320,000 | AID 504775;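 active means mean replicate activation of at least 60% and every replicate at or above 60%; inconclusive means mean or all-replicate condition met, but not both; inactive means mean below 60% and not all replicates reaching 60%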;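 further: 0% = median plate neutral-control signal and 100% = twice that signal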
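System: CHO ldlA[mSR-BI] cells / Medium: HEPES-buffered (25 mM, pH 7.4) F12 plus 0.5% BSA / Probe or stimulus: labelled HDL, 10 µg/mL / Doses: single compound concentration, delivered by pin transfer / Schedule: 3 h, 37 °C / Measured by: DiI fluorescence, bottom read / Measure: cell-associated DiI fluorescence as measure of HDL uptake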
SR-BI DiI inh: inhibitors of mouse SR-BI mediated HDL lipid uptake; ldlA[mSR-BI] CHO cells, DiI-HDL uptake fluorescence, 3 h; inhibition, % at 12.5 µM; Q61009; hit rate 0.96% among 320,000; AID 488896;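 active means mean replicate inhibition of at least 70% and a set share of replicates each scoring 70 or more; inconclusive means meets just one of the two criteria; inactive means fails both criteria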;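 further: 0% = median of neutral control wells and 100% = median of positive control wells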
PKA-R1A activ: activates the PKA-R1A holoenzyme complex | P00514+P68181 | PKA-R1A dissociation, Cy5-IP20 fluorescence polarization; scaled: DMSO 0%, 113 µM cGMP 100% | activation, % at 11.4 µM | hit rate 0.083% among 340,000;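 active means percent activation above the mean of all tested compounds plus 3 SD, cut at about 19% in these data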;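 further: higher means more PKAc released from R1A so a rise in polarization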
Vif imaging: inhibitors of HIV Vif; inhibition, % at 7.49 µM; HEK293T cells, Vif self-association by quenched fluorescence, imaging, 24 h; hit rate 0.35% among 340,000; in the data active means inhibition above about 50%, passing the limit was not always enough; inconclusive means no clear call, values can overlap the other calls; inactive means below about 31%
* hit, by the source's call; u = inconclusive; x = no result shown; + = active, no number.

SMILES	PKA-R2B act	SR-BI uptake up	SR-BI DiI inh	PKA-R1A activ	Vif imaging
Cc1ccccc1C(=O)Nc1ccc(N2CCOCC2)nc1	-7	-2	2	-5	53*
O=S(=O)(c1cc(F)ccc1F)N1CCC2(CC1)OCCN2S(=O)(=O)c1cccs1	-2	6	-6	4	-15
c1ccc(-c2nnc(-c3ccncc3)nc2-c2ccccc2)cc1	1	40	-40	7	3
Cc1ccc(OCC(=O)Nc2c3c(nn2C(C)(C)C)CS(=O)(=O)C3)cc1	-4	7	-7	1	-5
O=C(c1cccc2nc3ccccc3nc12)N1CCOCC1	-1	-5	5	-2	7
O=C(Nc1ccccc1Cl)NC1CCCCCCC1	-17	12	-12	-4	-7
COc1cc(Cl)c(C)cc1NC(=O)CNC(=O)Cn1cnc2ccccc2c1=O	2	-85	85*	5	-3
COc1cc(NC(=O)c2cc3ccccc3cc2OC)ccc1NC(=O)c1cccs1	-6	x	71*	-1	-5
COc1ccc(C2NC(=S)NC3=C2CCCC3=C2SCCS2)cc1 (centres undefined)	4	18	-18	-13	56*
COCCCNC(=S)Nc1cc2oc3ccccc3c2cc1OC	-2	-88	88*	-9	-1
CCN(CC)S(=O)(=O)c1ccc(C(=O)NCCc2cc3c(OC)ccc(OC)c3[nH]c2=O)cc1	6	-89	89*	-5	-5
CCOc1ccc(-n2cc(-c3ccccc3)c3c(N4CCOCC4)ncnc32)cc1	5	-82	82*	-12	-18
CC1(C(=O)NS(=O)(=O)c2ccccc2C(F)(F)F)CCN1C(=O)CC1CCCC1 (centres undefined)	x	x	x	x	-3
Cc1ccc(C(=O)Nc2cccc(-c3ccc(N4CCOCC4)nn3)c2)cc1C	-9	-77	77*	5	2
COc1cc(NC(=S)NC(=O)c2ccccc2F)ccc1NC(=O)c1cccs1	-10	-83	83*	-2	-16
COc1cc(S(=O)(=O)N2CCN(C(=O)c3cccs3)CC2)ccc1NC(C)=O	-3	x	x	-8	-3
CCn1c(SCC(=O)Nc2ncc(C(F)(F)F)cc2Cl)nnc1-c1cccc(C)c1	1	26	-26	7	2
CN1CCN(C(=S)c2ccc(OCC(=O)Nc3cccc(C(F)(F)F)c3)cc2)CC1	3	-56	56	-3	54*
CNC(=O)C[C@H]1C(=O)N(c2ccccc2)C[C@@H]1CSC	10	x	x	-16	-3
C=CCC[C@@H](Cc1ccc(F)cc1)C(=O)OC[C@@H](Cc1c[nH]c2ccccc12)NC(=O)[C@@H](CC=C)CC(=O)N[C@@H](CO)Cc1ccccc1	0	74*	-74	2	-3
Cc1cc(C)nc(NS(=O)(=O)c2ccc(NC(=O)Cc3ccccc3F)cc2)n1	3	x	x	10	14
Cc1ccc(C(=O)Nc2cccc(-c3ccc(N4CCOCC4)nn3)c2)cc1	-6	-17	17	-3	11
COC(=O)[C@]1(C)N[C@H](c2ccc(-c3cccc(Cl)c3)cc2)[C@@H]2C(=O)N(C)C(=O)[C@@H]21	-4	-20	20	5	3
COc1ccc(-c2sc3ccc(N4CCOCC4)cc3c2C#CC(C)(C)O)cc1	-12	-58	58	-5	19
COc1cc(/C=C2\SC(=O)NC2=O)ccc1Oc1ccc([N+](=O)[O-])cc1[N+](=O)[O-]	5	-6	6	2	-5
COc1cccc(/C=N/N2CCN(C3c4ccccc4-c4ccccc43)CC2)c1O	-13	-72	72*	8	-12
CC(C)(C)NC(=O)CC1C[C@H](C(=O)N2CCOCC2)[C@@]2(C)c3[nH]c4ccccc4c3CCN2C1=O (some centres undefined)	-2	-77	77*	6	x
O=C1S/C(=C/c2ccc(N3CCOCC3)o2)C(=O)N1Cc1c(F)cccc1Cl	3	-35	35	-1	+
COC(=O)[C@]1(CC(C)C)N[C@H](c2ccc(SC3CCCCC3)c(OC)c2)[C@@H]2C(=O)N(C)C(=O)[C@@H]21	-3	-75	75*	-14	8
